In the library only some 3.3% were active in any assay of this set; here they are far more common.
SENP8 block-1 = inhibitors of human SENP8 protease. Q96LD8. purified SENP8, Z-RLRGG-aminoluciferin cleavage, luminescence. inhibition, % at 10 µM. hit rate 1.2% among 330,000; in the data active = inhibition above about 50%
Target sequence (Q96LD8 whole entry, looked up): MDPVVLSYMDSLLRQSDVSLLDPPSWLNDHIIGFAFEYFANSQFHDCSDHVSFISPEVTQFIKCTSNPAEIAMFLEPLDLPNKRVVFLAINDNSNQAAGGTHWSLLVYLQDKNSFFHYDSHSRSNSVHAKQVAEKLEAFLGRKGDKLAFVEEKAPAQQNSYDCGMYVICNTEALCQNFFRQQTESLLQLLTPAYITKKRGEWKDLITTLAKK
NRP1-CendR mod = alters CendR peptide binding to human NRP-1 | inhibition, % at 25 µM | FAM-RPARPAR peptide binding to NRP-1, fluorescence polarization | O14786 | hit rate 0.85% among 360,000;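 active = inhibition or corrected inhibition above about 18%, plus a signal ratio from 0.5 to 1.5, limit read from the data, passing the limit was not always enough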
SENP7 block = blocks the human protease SENP7; recombinant SENP7, Z-RLRGG-aminoluciferin luminescence, 40 min; hit rate 1.5% among 330,000; Q9BQF6; AID 434973; inhibition, % at 5 µM;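 active = inhibition above about 50% at the single test dose, limit read from the data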
Target sequence (Q9BQF6 706-1050 limits assumed): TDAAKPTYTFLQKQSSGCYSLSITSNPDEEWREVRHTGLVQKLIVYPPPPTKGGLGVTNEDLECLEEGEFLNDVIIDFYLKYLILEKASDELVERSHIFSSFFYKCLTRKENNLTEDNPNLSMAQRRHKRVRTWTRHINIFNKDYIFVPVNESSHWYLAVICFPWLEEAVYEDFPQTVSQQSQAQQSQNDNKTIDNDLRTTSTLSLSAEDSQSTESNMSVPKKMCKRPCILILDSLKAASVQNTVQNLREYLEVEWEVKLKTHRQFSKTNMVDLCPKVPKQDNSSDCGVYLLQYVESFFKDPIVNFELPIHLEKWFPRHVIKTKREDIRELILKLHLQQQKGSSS
SENP8 block-2 = blocks human SENP8 cleavage of Nedd8 substrate | recombinant SENP8, Nedd8 substrate fluorescence | inhibition, % at 20 µM | hit rate 0.64% among 360,000 | AID 602440; in the data active = inhibition mostly above about 40%, no sharp cut-off; inactive = mostly below about 27%
SENP6 inh = blocks the human protease SENP6. hit rate 1.8% among 330,000. Recombinant SENP6 catalytic domain, aminoluciferin luminescence. AID 2599. Q9GZR1. inhibition, % at 10 µM;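 active = inhibition above about 50% at the single tested dose, limit read from the data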
SENP1 inh = blocks the human SENP1 SUMO protease catalytic domain; Q9P0U3; recombinant SENP1 catalytic domain, CyPet-SUMO1-YPet FRET cleavage; inhibition, % at 10 µM; hit rate 0.21% among 360,000; AID 624204;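 active = inhibition at least 30% at 10 µM, raw YFP signal under a set limit, fluorescence ratio 0.5 to 1.5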
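Material – human SENP1 catalytic domain · Input – SENP1 enzyme, 20 pM final · Compound dosing – single concentration of 10 µM compound, 0.5% DMSO final · Timing – enzyme reaction for 50 min at room temperature, dark · Measured by – FRET fluorescence in CFP and YFP emission channels · Control set – no-enzyme wells low, DMSO-plus-enzyme wells high control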
SENP8 conf = confirmation of human SENP8 protease inhibitors | inhibition, % at 12.5 µM | Recombinant SENP8, Z-RLRGG-aminoluciferin luminescence, 60 min | hit rate 40% among 6,200 | shares compounds with SENP7 block;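 active = mean inhibition across replicates above about 50%, limit read from the data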
SENP6 confirm = confirmation of human SENP6 protease inhibitors; hit rate 58% among 6,200; AID 488915; shares compounds with SENP7 block; recombinant SENP6, Z-RLRGG-aminoluciferin luminescence; inhibition, % at 12.5 µM
SENP7 conf = confirmation of human SENP7 protease inhibitors. shares compounds with SENP7 block. inhibition, % at 12.5 µM. recombinant SENP7, Z-RLRGG-aminoluciferin luminescence, 40 min. hit rate 69% among 6,200
Casp3 select = inhibits human caspase-3 in SENP selectivity test; shares compounds with SENP7 block; purified caspase-3, Z-DEVD-aminoluciferin luminescence, 60 min; inhibition, % at 12.5 µM; hit rate 60% among 6,200; AID 488918;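 active = mean inhibition above about 50%, limit read from the data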
Luc interf = luminescence interference (SENP counter-screen); inhibition, % at 12.5 µM; hit rate 39% among 6,200; Pre-incubated SENP8/Z-RLRGG-aminoluciferin, luciferase luminescence interference; shares compounds with SENP7 block;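 active = mean inhibition above about 50% when retested at one dose, limit read from the data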
Large screens that a line does not name were inactive (follow-up assays come after a bar, where shown).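 Rule for the calls, unless noted: active = mean inhibition above about 50% in the one-dose retest (limit read from the data); inactive = the rest.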

O=C(O)c1ccc2c(c1)S(=O)(=O)c1cc(N3CCN(c4cnccn4)CC3)ccc1C2=O	none (no result: SENP8 block-1, SENP7 block, SENP6 inh)
COc1ccc(C2=NN(C(C#N)c3ccc(OC)c(OC)c3)C(c3ccccc3)C2)cc1 (configuration not stated)	SENP7 block 65, SENP6 inh 75 | SENP8 conf inactive | SENP6 confirm inactive | SENP7 conf inactive | Casp3 select inactive | Luc interf inactive
CC(=O)c1sc(Nc2nc3ccc(F)cc3s2)nc1C	SENP8 block-1 53.2, SENP6 inh 80.9 | SENP8 conf inactive | SENP6 confirm 71.5 | SENP7 conf 90.4 | Casp3 select inactive | Luc interf inactive
COC(=O)CCC(=O)OC1(C)C(=O)C=C2C=C(C3CC3)N(CCN3CCOCC3)C=C2C1=O (configuration not stated)	none
CCOC(=O)[C@]12CCCC=C1N(Cc1cccc3ccccc13)C(=O)[C@H](CC(=O)N1CCC(c3ccccc3)CC1)C2	none (no result: SENP8 block-1, SENP7 block, SENP6 inh)
CC(=O)Nc1ccc(-c2nnn(CC(=O)c3ccc(F)cc3)n2)cc1Cl	SENP6 inh 82 | SENP8 conf inactive | SENP6 confirm inactive | SENP7 conf inactive | Casp3 select inactive | Luc interf inactive
CN(C(=O)COc1ccc2ccc(=O)oc2c1)C1CCS(=O)(=O)C1 (configuration not stated)	SENP7 block 92 | SENP8 conf inactive | SENP6 confirm inactive | SENP7 conf inactive | Casp3 select inactive | Luc interf inactive
O=C(Nc1sc2c(c1C(=O)O)CCC2)c1ccc(F)cc1	SENP8 block-1 81, SENP6 inh 87 | SENP8 conf 89 | SENP6 confirm 90 | SENP7 conf 95 | Casp3 select 91 | Luc interf 58
N#Cc1c(/N=C/c2cccnc2)sc2c1CCCC2	SENP6 inh 55.0 | SENP8 conf 57.3 | SENP6 confirm 55.7 | SENP7 conf 67.1 | Casp3 select inactive | Luc interf 55.7
O=C1C(C=Nc2ccc(F)cc2)=C(O)c2ccccc21	SENP8 block-1 73.6, SENP7 block 94.5, SENP6 inh 76.4 | SENP8 conf 50.8 | SENP6 confirm 53.5 | SENP7 conf 66.7 | Casp3 select 66.1 | Luc interf inactive
c1ccc2nc(-c3ccncc3)ccc2c1	SENP6 inh 53 | SENP8 conf inactive | SENP6 confirm inactive | SENP7 conf 60 | Casp3 select 67 | Luc interf inactive
COc1ccc(N2C(c3ccsc3)=Cc3cc4c(cc3C2c2c[nH]c3ccccc23)OCO4)cc1 (configuration not stated)	none (no result: SENP8 block-1, SENP7 block, SENP6 inh)
COc1ccc(C2SCCN2S(=O)(=O)c2ccc(F)cc2)cc1OC (configuration not stated)	none
COc1ccc(-c2cc(C(=O)Nc3ccccc3)on2)cc1	SENP7 block 86.5, SENP6 inh 60.7 | SENP8 conf inactive | SENP6 confirm inactive | SENP7 conf inactive | Casp3 select inactive | Luc interf inactive
COc1ccccc1NC(=O)Nc1ccc(-n2ccc(C(F)(F)F)n2)cc1	SENP8 block-1 73, SENP7 block 82, SENP6 inh 80 | SENP8 conf 76 | SENP6 confirm 82 | SENP7 conf 93 | Casp3 select inactive | Luc interf 69
COC(=O)[C@@]12C[C@@H](CC(=O)NCCc3ccccc3OC)C(=O)N(Cc3ccco3)C1=CCC(C)(C)C2	none (no result: SENP8 block-1, SENP7 block, SENP6 inh)
CCNC(=O)C1(C)CCCN(CCOc2ccc(Cl)cc2)C1 (configuration not stated)	none (no result: SENP8 block-1, SENP7 block, SENP6 inh)
CCCCOC(=O)Nc1ccc2c(C)cc(=O)oc2c1	SENP7 block 62.1 | SENP8 conf inactive | SENP6 confirm inactive | SENP7 conf 50.3 | Casp3 select inactive | Luc interf inactive
CCCc1ccc(OCc2ccc(C(=O)NN)o2)c(OC)c1	none
Cc1cccc(/C=N/Nc2nncc3ccccc23)c1	SENP8 block-1 90.0, SENP7 block 95.6, SENP6 inh 91.6 | SENP8 conf 73.9 | SENP6 confirm 94.1 | SENP7 conf 102.2 | Casp3 select 94.3 | Luc interf inactive
O=c1[nH]cnc2sc3c(c12)CCN(Cc1ccccc1)C3	none
O=C(NCc1ccccc1)C(c1ccc(-c2ccccc2)cc1)N1CCN(C(=O)C2CCCO2)CC1 (configuration not stated)	none (no result: SENP8 block-1, SENP7 block, SENP6 inh)
O=C(NN=Cc1ccc2c(c1)CCN2)c1cccs1	none (no result: SENP8 block-1, SENP7 block, SENP6 inh)
Cc1ccc(N=Nc2c(O)[nH]c3ccc(F)cc23)cc1	none
CC(=O)c1ccc(OCCCC(=O)OCC(=O)N2CCN(S(=O)(=O)c3ccc(C)cc3C)CC2)cc1	none (no result: SENP8 block-1, SENP7 block, SENP6 inh)
O=c1cc(-c2ccccc2)nc2c(Cl)cc(Cl)cn12	none (no result: SENP8 block-1, SENP7 block, SENP6 inh)
CN(C)c1ccc(/C=c2\sc3n(c2=O)CCCN=3)cc1	SENP8 block-1 73.7, SENP7 block 67.9, SENP6 inh 87.0 | SENP8 conf 86.6 | SENP6 confirm 83.7 | SENP7 conf 95.3 | Casp3 select 84.9 | Luc interf 75.7
O=C(OCc1cc(=O)n2ccsc2n1)C1(c2ccccc2)CC1	none (no result: SENP8 block-1, SENP7 block, SENP6 inh)
N/C(=N\OC(=O)c1ccc(Cl)cc1[N+](=O)[O-])c1ccccn1	SENP8 block-1 53, SENP7 block 51, SENP6 inh 59 | SENP8 conf inactive | SENP6 confirm inactive | SENP7 conf 77 | Casp3 select 77 | Luc interf inactive
CC(C)(C)OC(=O)C[C@H]1C/C=C\C[C@@H](CC(=O)NCCO)C(=O)NC[C@H](c2ccccc2)OC1=O	none
CC(C)NC(=O)c1ccc2c3n(nc2c1)-c1ccccc1CO3	SENP8 block-1 78, SENP7 block 78, SENP6 inh 77 | SENP8 conf 88 | SENP6 confirm 87 | SENP7 conf 98 | Casp3 select 94 | Luc interf 81
CCCOC(=O)c1ccc(NC(=O)/C=C/c2cccs2)cc1	SENP6 inh 75 | SENP8 conf inactive | SENP6 confirm inactive | SENP7 conf 57 | Casp3 select inactive | Luc interf inactive
C=CCSc1nc2c(N)ncnc2n1C1OC(CO)C(O)C1O (configuration not stated)	none (no result: SENP8 block-1, SENP7 block, SENP6 inh)
CC(C)CC1C(=O)N(Cc2cn(Cc3ccco3)nn2)CCS(=O)(=O)N1Cc1ccc(-c2ccc(Cl)cc2)cc1 (configuration not stated)	none (no result: SENP8 block-1, SENP7 block, SENP6 inh)
Cn1nccc1C(=O)Nc1ccc2c(c1)OCCO2	SENP8 block-1 55, SENP7 block 71, SENP6 inh 81 | SENP8 conf 58 | SENP6 confirm 58 | SENP7 conf 88 | Casp3 select 88 | Luc interf 65
Cc1ccc(-c2cc(-c3ccc(C)cc3O)[nH]n2)cc1	none
